Shown are actives, neighbours in structure and some others; about 3.8% of the full set was active somewhere.
HSF-1 act: increases HSF-1 driven luciferase reporter signal | NIH3T3-HGL HSF-1 luciferase reporter, MG132, 8 h; 100% = twice DMSO control signal | activation, % at 9 µM | 300,000 tested, 1.7% active | AID 504408;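 active = mean replicate activation of at least 50% with a set share of replicates each reaching 50%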
HCV NS3 hel inh: blocks Hepatitis C virus NS3 helicase unwinding. NS3 helicase DNA unwinding, Cy5 molecular beacon fluorescence. inhibition, % at 10.9 µM. 290,000 tested, 0.56% active. AID 1800;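 active = inhibition above the mean of all tested compounds plus 3 SD, set per campaign, cut at about 35% in these data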
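assay system = NS3 helicase fragment of HCV | buffer or medium = MOPS pH 6.5, MgCl2, DTT, Tween20, BSA | timing = 60 min unwinding reaction at 25 °C after ATP addition | signal = Cy5 beacon fluorescence read at start and 1 h | read-out basis = % inhibition of unwinding | control set = low DMSO, high thioflavine S at 110 µM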
Hep lipid drop: hepatic lipid droplet formation modulation | AML12 mouse hepatocytes, oleate lipid droplets, BODIPY imaging | inhibition, % at 6.5 µM | 240,000 tested, 0.4% active;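 active = lipid droplet intensity inhibited by at least 50%, with more than 500 cells counted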
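Assay system: AML12 mouse liver cells | Compound: 6.5 µM single-point dosing | Schedule: Overnight exposure | Technique: Fluorescence imaging, 20x objective, two fields per well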
HSP90 refold inh: blocks HSP90-mediated luciferase refolding in reticulocyte lysate | Rabbit reticulocyte lysate, luciferase refolding luminescence, 3 h | 290,000 tested, 0.91% active | inhibition, % at 5.6 µM;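 active = inhibition above the screen-wide mean plus 3 SD, computed separately per campaign, cut at about 16% in these data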;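 also: inhibitors lower the luminescence because luciferase stays unfolded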
HSF1 inh: HSF1 inhibition | activity change, negative = inhibition, % at 7.5 µM (by protocol) | NIH3T3-HGL HSE-luciferase, MG132-induced, luminescence 8 h; active compounds read low | 300,000 tested, 0.77% active;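 active = more than half of replicate wells show activity change below -50%, luminescence cut by over half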;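 also: luciferase reports HSF-1 transcriptional activity via heat shock element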
NS3 helicase cf: confirmation of Hepatitis C virus NS3 helicase inhibitors | shares compounds with HCV NS3 hel inh | NS3 helicase DNA unwinding, Cy5 molecular beacon fluorescence | inhibition, % at 10.9 µM | 1,600 tested, 31% active;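 active = inhibition above the mean of all tested compounds plus 3 SD, cutoff set per campaign, cut at about 36% in these data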
DNA FID counter: intercalator displacement, NS3 helicase counter-screen; shares compounds with HCV NS3 hel inh; DNA fluorescent intercalator displacement, fluorescence; inhibition, % at 7.9 µM; 1,600 tested, 4% active; AID 1945; in the data active = inhibition above about 37%;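 also: higher means more displacement of ethidium bromide from the DNA hairpin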
DNA FID DR: DNA intercalator displacement in dose response; 120 tested, under 10 active; IC50, µM; shares compounds with HCV NS3 hel inh; fluorescent intercalator displacement from DNA, fluorescence; call rule not given here
Hits are given with their value.

How did O=C(OCc1ccccc1)N1CCc2ccccc21 do in these assays?
HSF-1 act: inactive; HCV NS3 hel inh: inactive; Hep lipid drop: inactive; HSP90 refold inh: inactive; HSF1 inh: inactive

How did COc1ccc2nc(NC(=O)c3ccc([N+](=O)[O-])o3)sc2c1 do in these assays?
HSF-1 act: 132; HCV NS3 hel inh: 64; Hep lipid drop: inactive; HSP90 refold inh: inactive; HSF1 inh: inactive; NS3 helicase cf: inactive; DNA FID counter: inactive

How did Cc1ccc(NC(=O)NC2CCCCC2)cc1Cl do in these assays?
HCV NS3 hel inh: inactive; Hep lipid drop: inactive; HSP90 refold inh: inactive

Results for CCN(CC)CCNC(=O)C1c2cc(OC)c(OC)cc2C(=O)N2CCc3ccccc3C12 (centres undefined) ?
HCV NS3 hel inh: inactive; HSP90 refold inh: inactive

Results for C=CCOc1cccc(C2C(C(=O)c3ccco3)=C(O)C(=O)N2Cc2ccco2)c1 (centres undefined) ?
HSF-1 act: inactive; HCV NS3 hel inh: 38; Hep lipid drop: inactive; HSP90 refold inh: inactive; HSF1 inh: inactive; NS3 helicase cf: inactive; DNA FID counter: inactive

How did COc1cccc(NC(=O)c2cccs2)c1 do in these assays?
HSF-1 act: inactive; HCV NS3 hel inh: inactive; Hep lipid drop: inactive; HSP90 refold inh: inactive; HSF1 inh: inactive

Results for COc1ccc(CCNC(=O)C2CC(=O)N(C3CCCCC3)C2)cc1OC (centres undefined) ?
HSF-1 act: inactive; HCV NS3 hel inh: 96; Hep lipid drop: inactive; HSP90 refold inh: inactive; HSF1 inh: inactive; NS3 helicase cf: inactive; DNA FID counter: inactive

Results for O=C(Nc1nc(-c2ccco2)c(-c2ccco2)s1)C1CCC1 ?
HSF-1 act: inactive; HCV NS3 hel inh: 58; Hep lipid drop: inactive; HSP90 refold inh: inactive; HSF1 inh: inactive; NS3 helicase cf: 47; DNA FID counter: inactive; DNA FID DR: inactive

Results for COc1cccc(-n2ccn(CC(=O)NCCc3ccccc3)c(=O)c2=O)c1 ?
HSF-1 act: inactive; HCV NS3 hel inh: inactive; Hep lipid drop: inactive; HSP90 refold inh: inactive; HSF1 inh: inactive

What do the screens show for `Oc1c(Br)cc(Br)cc1/C=N/NC(=S)N[C@H]1CC2C=CC1C2` (some centres undefined)?
HSF-1 act: inactive; HCV NS3 hel inh: 37.4; Hep lipid drop: inactive; HSP90 refold inh: inactive; HSF1 inh: inactive; NS3 helicase cf: 59.1; DNA FID counter: inactive; DNA FID DR: inactive

Results for COc1ccccc1-c1noc(CCCC(=O)NC2CCCCC2)n1 ?
HSF-1 act: inactive; HCV NS3 hel inh: inactive; Hep lipid drop: inactive; HSP90 refold inh: inactive; HSF1 inh: inactive

Results for O=C(COC(=O)c1cc(-c2ccco2)nc2ccccc12)NCc1ccc2c(c1)OCO2 ?
HSF-1 act: inactive; HCV NS3 hel inh: 41; Hep lipid drop: inactive; HSP90 refold inh: inactive; HSF1 inh: inactive; NS3 helicase cf: 86; DNA FID counter: 54

How did O=C(Nc1nnc(-c2ccc3c(c2)CCCC3)o1)c1ccc(Cl)cc1Cl do in these assays?
HSF-1 act: inactive; HCV NS3 hel inh: 72.3; Hep lipid drop: inactive; HSP90 refold inh: inactive; HSF1 inh: inactive; NS3 helicase cf: 71.6; DNA FID counter: inactive

How did COc1ccccc1C1CCN(C(=O)c2cccc([N+](=O)[O-])c2)CC1 do in these assays?
HSF-1 act: inactive; HCV NS3 hel inh: inactive; Hep lipid drop: inactive; HSP90 refold inh: inactive; HSF1 inh: inactive

What do the screens show for `Cc1ccc(N=C2NC(=O)/C(=C\c3ccco3)S2)cc1`?
HSF-1 act: inactive; HCV NS3 hel inh: 40; Hep lipid drop: inactive; HSP90 refold inh: inactive; HSF1 inh: inactive; NS3 helicase cf: inactive; DNA FID counter: inactive

What do the screens show for `CSc1ccc(CCNC(=O)CN2C(=O)c3cccnc3Oc3ccc(C)cc32)cc1`?
HSF-1 act: inactive; HCV NS3 hel inh: inactive; Hep lipid drop: inactive; HSP90 refold inh: inactive; HSF1 inh: inactive

Results for CCn1c(C)nc2cc(C(=O)N/N=C/c3cccc(O)c3O)ccc21 ?
HSF-1 act: inactive; HCV NS3 hel inh: inactive; Hep lipid drop: inactive; HSP90 refold inh: inactive; HSF1 inh: inactive
